The values below come from the EternaBench riboswitch data.

For this data set, the system named is MS2 coat protein. In words: apparent Kd, MS2 coat protein; higher = weaker binding; RNA-MaP array; FMN 200 µM where present. Put shortly: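 Designs were transcribed by stalled E. coli RNA polymerase on Illumina sequencing-chip clusters. They were titrated with SNAP-549-labelled MS2 coat protein from 0.7 or 1.5 nM, doubling to 3 µM, in 100 mM Tris-HCl pH 7.5, 80 mM KCl, 4 mM MgCl2, BSA, DTT, yeast tRNA and Tween-20, without and then with constant ligand. The apparent Kd is the median of filtered per-cluster fits after normalisation of green signal to red-channel RNA signal and control-cluster median Fmax.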

Where [1] appears, read: designed as: ON switch for flavin mononucleotide, no ligand.
[2] abbreviates: ligand present: flavin mononucleotide, designed as: ON switch for flavin mononucleotide.
[3] abbreviates: designed as: OFF switch for flavin mononucleotide, no ligand.
[4] abbreviates: ligand present: flavin mononucleotide, designed as: OFF switch for flavin mononucleotide.

As for “GGGUACAUCGGAGGAUAUCAUGUAAAUACAUGAGGAUCACCCAUGUCGAGGGAGACAUCGGAGAUUGAGAAGGCCGAUGUACCG”, the apparent Kd (as a rule, the concentration giving half-maximal binding under the conditions of the assay) under setting [1] worked out at 57.4 nM and the “apparent Kd” value under setting [2] turned out to be 460 nM.

Consider “UUGCCACAUGAGGAUCACCCAUGUGAGGAUAUGGCCUGUUUGGCGUGUGCUGGUUCUGUCAGAAGGCGCGUGGG”, for which the “apparent Kd” value runs as follows: under setting [3], 31.6 nM; under setting [4], 36.5 nM.

For “GCGUAGAUAGCAGGAUAUAUGUUUCCUACAUGAGGAUCACCCAUGUAGGUGAUCAGCCGAGAAAAGUAGAAGGGCUAUCUAUGC”, the “apparent Kd” value worked out at 17.4 nM under setting [1] and 14.5 nM under setting [2].

On to “GACUGCUGAGGAUAUACAUGAGGAUCACCCAUGUGCUUCAGUAUCGAAAGAUGCAUGGGUAGAAGGUGGUAGUC”, for which the “apparent Kd” value was 70.6 nM under setting [3] and 54.4 nM under setting [4].

On to “UGUUGUAUUACAGGAUAUCUAUUAUAUUUAUUUAGAGAAGGGUAUUCACAUGAGGAUCACCCAUGUAUAUACGAGGAAGUUGUG”, for which the “apparent Kd” value turned out to be 49.6 nM under setting [1] and 55.1 nM under setting [2].

With “UGUUGGAGCGAGAAGGGACGAUGGGAAGCUGUAAGCUGGCACUGUAGACAUGAGGAUCACCCAUGUCAGGAUAUUGCCGAACUA”, the “apparent Kd” value turned out to be 5.98 nM under setting [3] and 10.2 nM under setting [4].

“UCGAUGCUAGGAUAUACGUAUAAAACCACCGUAGAGUCCUCACAUGAGGAUCACCCAUGUAGAAGGAGCAUCUA”: the “apparent Kd” value reads like this: under setting [3], 17.3 nM; under setting [4], 23.4 nM.

Turning to “GUUGUUUCUGAGGAUAUUAUUUUUUUCGAUUGAUAAGAAGGCAGUACAUGAGGAUCACCCAUGUGGGUUGUUUG”, the “apparent Kd” value by setting is: under setting [3], 54.5 nM; under setting [4], 164 nM.

Turning to “UCAAGUAUGUAGGAUAUGAUGUGAUUUUACAUAUCAGAAGGACGUACAUGAGGAUCACCCAUGUAACUUGCAUG”, the “apparent Kd” value reads like this: under setting [3], 112 nM; under setting [4], 42.2 nM.

As to “AUAUAUAGUGUGAGGAUAUGCUGGUCCUUGGAUCAGCAGAAGGCACAUGAGGAUCACCCAUGUAGUUUAUUUUU”, the “apparent Kd” value runs as follows: under setting [3], 24.5 nM; under setting [4], 102 nM.

For “GGAGCACAUGAAUACAUGAGGAUCACCCAUGUCAAAAGAUAUGAGGAUAUGGAUCGGAAAACGAUCUAGAAGGCAUAGUGCUCC”, the “apparent Kd” value is, setting by setting: under setting [1], 28.8 nM; under setting [2], 6.98 nM.

Regarding “UUGGACUACGUAGGAUAUGUAGGAUUUUCCUACAUGAGGAUCACCCAUGUUAGCAUGGAAGAAGGACAGAAGGACGUGGUCCAU”, the “apparent Kd” value by setting is: under setting [1], 782 nM; under setting [2], 79.3 nM.

On to “UAAACGUUCUAGAAGGUGCUAGCGAUAAGCUAGCAAGGAUAUAGACAUGAGGAUCACCCAUGUCUUUGUGACAUCGACAUACUU”, for which the “apparent Kd” value stood at 9.03 nM under setting [3] and 12.1 nM under setting [4].

On to “CUCAAGUGAGGAUAUCAGUAGUAAAAAAAUAAAAUUACUACUGAGAAGGCACAUGAGGAUCACCCAUGUGACUU”, for which the “apparent Kd” value is, setting by setting: under setting [3], 26.5 nM; under setting [4], 23.5 nM.

Take “GUGUAGGUAGGAUAUACAUGAGGAUCACCCAUGUGAAUAAGAUAGAAUAAGAUAAAGUGUAGAAGGACUAGUGU”: the “apparent Kd” value is, setting by setting: under setting [3], 37 nM; under setting [4], 28.8 nM.

Turning to “UAUGAAUAGCAAGGAUAUUGAUAACAUGAGGAUCACCCAUGUAAUUGAUCGAGUUAGAUCAGUUACAAGAAGGUGCAAUUGAUU”, the “apparent Kd” value is, setting by setting: under setting [1], 53 nM; under setting [2], 557 nM.

With “CCAUCGAGUGUGAGGAUAUGCUGGUCCAUAGAUCAGCAGAAGGCACAUGAGGAUCACCCAUGUGGAGACGGUGG”, the “apparent Kd” value is, setting by setting: under setting [3], 41.7 nM; under setting [4], 332 nM.

On to “UGAACUAUGUAGAAGGCCCAUAUUUAUAUAUAGGGAGGAUAUACAUGAGGAUCACCCAUGUAAAGAGCAAGAGGACUUGUCAGA”, for which the “apparent Kd” value turned out to be 14.2 nM under setting [3] and 37.3 nM under setting [4].

On to “UUAAAUCAUGUAGGAUAUGCAUGGCGAAGCUACGCAGAAGGACAUGAGGAUCACCCAUGUUAGAGCUACCGAGUUCGGUGGCAA”, for which the “apparent Kd” value under setting [3] stood at 112 nM and the “apparent Kd” value under setting [4] is 210 nM.

For the sequence “AUGCUUUUUGUAGGAUAUACAUACGGUACGUAUGUAGAAGGACAUGAGGAUCACCCAUGUAAAUUAUUAUUAAAUAUCAUACUU”, the “apparent Kd” value under setting [3] worked out at 12.7 nM and the “apparent Kd” value under setting [4] was found to be 12.2 nM.

Turning to “AUCAUUCGUGUAGGAUAUGCGUCAGAAACUGAUGCAGAAGGACAUGAGGAUCACCCAUGUCUUUCUCGAGCUGUAGCUCGAGGA”, the “apparent Kd” value is, setting by setting: under setting [3], 21.3 nM; under setting [4], 145 nM.

Regarding “GACUGAUUGUAGAAGGUACUUGAAAAUAUAUAAUAUCUCAUGUGACAUGAGGAUCACCCAUGUAGUAAGGAUAUACAUAUCACA”, the “apparent Kd” value was 17.7 nM under setting [1] and 17.9 nM under setting [2].

On to “CCGGAAGUACAGGAUAUCGUAUCGGAUACGAUACGAGAAGGGUAUACAUGAGGAUCACCCAUGUGUCCUACCGG”, for which the “apparent Kd” value runs as follows: under setting [3], 29.3 nM; under setting [4], 31.5 nM.

Regarding “GUGGUACAUGAGGAUCACCCAUGUUAGGAUAUCGCGUGAGGUUUUACUUCCGCACACGCGAGAAGGGACGUCUU”, the “apparent Kd” value was determined as 54.9 nM under setting [3] and 41.6 nM under setting [4].

With “CAUGUCCUCACAGGAUAUGCACCACUUUGUGGUGCAGAAGGGUGGAUACAUGAGGAUCACCCAUGUGGACAUGAUAUAUUUAAG”, the “apparent Kd” value is, setting by setting: under setting [1], 708 nM; under setting [2], 58.4 nM.

Regarding “CUAUGCGGAAUAGGAUAUUCGAUCAUGAGGAUAGAAGAAGGGUUACAUGAGGAUCACCCAUGUAUGCACAUGAGGAUCCCUUAG”, the “apparent Kd” value is, setting by setting: under setting [3], 221 nM; under setting [4], 243 nM.

“ACCUUACAUGAGGAUCACCCAUGUUAGGAUAUCUCGCCUGCGCAAUCACAGCGCAGGCAGAGAAGGGACGCGGG”: the “apparent Kd” value stood at 30.3 nM under setting [3] and 32.1 nM under setting [4].

For the sequence “AUAAAUCAUGUAGGAUAUGCGUGGCGAAGCUAUGCAGAAGGACAUGAGGAUCACCCAUGUCUAUCCGUCUGCGUACAGACGGAA”, the “apparent Kd” value stood at 26.2 nM under setting [3] and 216 nM under setting [4].

Take “UUUGUUUUGGUAGGAUAUACUUUUAAUUUCUCUUUCCUUACAUGAGGAUCACCCAUGUUUACAUUGUAGAAGGACCACUUUGUU”: the “apparent Kd” value under setting [3] is 21.8 nM and the “apparent Kd” value under setting [4] was found to be 19.2 nM.

Consider “CCGCCACAUGAGGAUCACCCAUGUCAGGAUAUCUAUCAUAGCAUCGAAAGAUGCGGGUAGAGAAGGGACUAUCC”, for which the “apparent Kd” value by setting is: under setting [3], 28.8 nM; under setting [4], 32.2 nM.

“AAAAUGUGAGGAUAUCAGGUGUGCUAGCGAACUGGUACAUCUGAGAAGGCACAUGAGGAUCACCCAUGUUCCUU”: the “apparent Kd” value runs as follows: under setting [3], 15.8 nM; under setting [4], 57 nM.

For “ACAGGCUUCGAGAAGGACAUGAGGAUCACCCAUGUGCGUGUGAAGCAGCCGUGAGGCUGCAUCAUGUAGGAUAUCGGAGUCUGG”, the “apparent Kd” value worked out at 76 nM under setting [3] and 504 nM under setting [4].

As to “CACCGUUAGAGAGGAUAUCGUACAUGAGGAUCACCCAUGUAAUAAAUGAGAAUUUCGGAUGUAUGCGAGAAGGCUCGAAUCGGC”, the “apparent Kd” value under setting [3] was 53.4 nM and the “apparent Kd” value under setting [4] was determined as 40.7 nM.

In the case of “CUUUUGUGAGGAUAUCAGGUGUGCUAGCGUACUGGUACAUCUGAGAAGGCACAUGAGGAUCACCCAUGUUUCUA”, the “apparent Kd” value came out at 84.9 nM under setting [3] and 74.2 nM under setting [4].

Consider “GGAUCGAGUGUGAGGAUAUGCUGGUCCUAAGAUCAGCAGAAGGCACAUGAGGAUCACCCAUGUGAAAACGGUCC”, for which the “apparent Kd” value by setting is: under setting [3], 26 nM; under setting [4], 182 nM.

Consider “CUGAGGUAAGGAUAUAGGAGAGAAGAUAAGGUAUGAGAGUUCUAGAAGGUACAUGAGGAUCACCCAUGUUAGGG”, for which the “apparent Kd” value worked out at 477 nM under setting [3] and 235 nM under setting [4].

As to “AUCAGCUCGUCAGGAUAUACGUCACUGCGUCAGCAGUGUGGUACGAUCACAUGAGGAUCACCCAUGUAGAAGGGACGAGCUGAU”, the “apparent Kd” value reads like this: under setting [3], 12.7 nM; under setting [4], 215 nM.

With “AAUUAUUUAUGAGGAUAUUGUGGUGAAACACCACAAGAAGGCAUGAUACACAUGAGGAUCACCCAUGUGAGCCUGAUGCUUAUG”, the “apparent Kd” value amounted to 16.7 nM under setting [3] and 20.1 nM under setting [4].

Take “UCAAUUGCGUAGGAUAUACGGGCGCAGGCUAGAGUAGAAGGACGCACAUGAGGAUCACCCAUGUGGGUACCGAU”: the “apparent Kd” value under setting [3] is 17.7 nM and the “apparent Kd” value under setting [4] was determined as 114 nM.

With “GUCUGCUCGUGAGGAUAUACAACACUGCUUCGGCAGUGUAUUAAGAUCACAUGAGGAUCACCCAUGUAGAAGGCACGAGCUGAU”, the “apparent Kd” value by setting is: under setting [3], 14.1 nM; under setting [4], 252 nM.

In the case of “GUGUUUGAUGAGGAUAUCGAUGUGGGUACAUAGCGAGAAGGCAUUACAUGAGGAUCACCCAUGUAGUGUGGGUU”, the “apparent Kd” value stood at 25 nM under setting [3] and 56.7 nM under setting [4].

In the case of “GCCAGGAUGUGAGGAUAUGCUGAGGAUAACUCAGCAGAAGGCACAUGAGGAUCACCCAUGUACACUUAUCAUAAAUACCCUGGC”, the “apparent Kd” value under setting [3] came out at 11.9 nM and the “apparent Kd” value under setting [4] amounted to 16.3 nM.

With “ACAUUUUAUGCAGGAUAUUGACAUAUAUUUAAACAAGAAGGGCAUUACAUGAGGAUCACCCAUGUUAUAAUGGUAUAUAAGUUC”, the “apparent Kd” value was 21.4 nM under setting [3] and 19.2 nM under setting [4].

In the case of “UGCGCUCGGGUGAGGAUAUUAGGACUACAAUUGUAUGAGAAGGCACAUGAGGAUCACCCAUGUGGGUGAGCGCC”, the “apparent Kd” value was determined as 922 nM under setting [3] and 420 nM under setting [4].

In the case of “UUAAUAGUAGGAUAUACAUGAGGAUCACCCAUGUAGCAACUACACAAAGGAACCUGAUGUAGAAGGACUCCCAA”, the “apparent Kd” value was 14.4 nM under setting [3] and 14.5 nM under setting [4].

As for “CUGGAUCACGCAGGAUAUUACAUGAGGAUCACCCAUGUCAGGACUGCAAUAUCGUCUCCUCAUUGUGAGAAGGGCGGAAUCAUU”, the “apparent Kd” value turned out to be 17.7 nM under setting [3] and 86.8 nM under setting [4].

Turning to “GCUACAUAUUUUAAGUUUGAUUAUCUAGAAGGUAGAUACAUGAGGAUCACCCAUGUUUAGAGUUCUAAGGAUAUAGUUUGUAGC”, the “apparent Kd” value was 6.12 nM under setting [1] and 5.91 nM under setting [2].

Consider “UAAUGUGACAUGAGGAUCACCCAUGUAGACAUGGGAAGGUCGUAGGAUAUGCUGAUGAUUUUUUUGCAGAAGGACGUCAAGGAG”, for which the “apparent Kd” value runs as follows: under setting [1], 268 nM; under setting [2], 138 nM.
